Assay results: ChEMBL document CHEMBL4038330, “Discovery of Potent Orally Active Protease-Activated Receptor 1 (PAR1) Antagonists Based on Andrographolide” (J Med Chem, 2017)

Legend:
[1] = molecular target: T1, Proteinase-activated receptor 1 (Homo sapiens, UniProt P25116); test: Antagonist activity at human PAR1 expressed in HEK293 cells co-expressing Galpha15 assessed as inhibition of haTRAP-induced calcium mobilization preincubated for 15 mins followed by haTRAP addition by calcium-4 dye based FLIPR assay; format: functional, cell-based
T1 sequence (P25116 whole entry): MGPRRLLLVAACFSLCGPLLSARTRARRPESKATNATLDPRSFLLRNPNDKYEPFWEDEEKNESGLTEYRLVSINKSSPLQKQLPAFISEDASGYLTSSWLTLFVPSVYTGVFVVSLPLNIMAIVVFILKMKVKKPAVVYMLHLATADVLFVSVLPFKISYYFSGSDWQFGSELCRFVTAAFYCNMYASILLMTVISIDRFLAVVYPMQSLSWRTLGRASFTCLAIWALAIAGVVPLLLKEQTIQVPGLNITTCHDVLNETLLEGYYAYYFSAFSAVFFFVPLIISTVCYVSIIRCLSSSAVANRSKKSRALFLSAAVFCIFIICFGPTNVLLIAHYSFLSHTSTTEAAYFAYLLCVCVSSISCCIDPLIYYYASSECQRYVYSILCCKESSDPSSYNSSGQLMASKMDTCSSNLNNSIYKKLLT

Plasma [2] = test: Drug metabolism in Wistar rat plasma assessed as [M1-2H+O] metabolite formation at 10 mg/kg, po administered as single dose measured at 3 hrs post dose by LC-HRMS analysis; format: ADME, organism-based; conditions: in vivo
How it was run: (§1)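 Rats dosed orally at 10 mg/kg or 5 mg/kg. Plasma taken at 3.0 h after dosing. Parent and metabolites detected by extracted ion chromatograms.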

Plasma [3] = test: Drug metabolism in Wistar rat plasma assessed as [M1-2H] metabolite formation at 10 mg/kg, po administered as single dose measured at 3 hrs post dose by LC-HRMS analysis; format: ADME, organism-based; conditions: in vivo; how it was run: as §1
Plasma [4] = test: Drug metabolism in Wistar rat plasma assessed as (1S,2S,4aS,5S,6R,8aR)-1-((E)-2-(5-(3-Fluorophenyl)pyridin-2-yl)vinyl)-6-hydroxy-5,8a-dimethyloctahydro-1H-spiro[naphthalene-2,2'-oxirane]-5-carboxylic acid metabolite formation at 10 mg/kg, po administered as single dose measured at 3 hrs post dose by LC-HRMS analysis; format: ADME, organism-based; conditions: in vivo; how it was run: as §1
Plasma [5] = test: Stability in Wistar rat assessed as parent compound level in plasma at 10 mg/kg, po administered as single dose measured at 3 hrs post dose by LC-HRMS analysis; format: ADME, organism-based; conditions: in vivo; how it was run: as §1
[6] = AUC (0 to infinity) in Wistar rat plasma at 10 mg/kg, po administered as single dose administered as single dose at 3 hrs post dose by LC-MS/MS analysis; format: ADME, organism-based; set-up: dose 10 mg/kg, route oral, time infinity
Plasma [7] = test: Drug metabolism in Wistar rat plasma assessed as [M1+O] metabolite formation at 10 mg/kg, po administered as single dose measured at 3 hrs post dose by LC-HRMS analysis; format: ADME, organism-based; conditions: in vivo; how it was run: as §1
Plasma [8] = test: Drug metabolism in Wistar rat plasma assessed as [M1-CH2-2H] metabolite formation at 10 mg/kg, po administered as single dose measured at 3 hrs post dose by LC-HRMS analysis; format: ADME, organism-based; conditions: in vivo; how it was run: as §1
Rattus norvegicus = test: AUC (0 to infinity) in Wistar rat assessed as (1S,2S,4aS,5S,6R,8aR)-1-((E)-2-(5-(3-Fluorophenyl)pyridin-2-yl)vinyl)-6-hydroxy-5,8a-dimethyloctahydro-1H-spiro[naphthalene-2,2'-oxirane]-5-carboxylic acid level in plasma at 10 mg/kg, po administered as single dose at 3 hrs post dose by LC-MS/MS analysis; format: ADME, organism-based; set-up: dose 10 mg/kg, route oral, time infinity; conditions: in vivo

## COC(=O)[C@]1(C)[C@H](O)CC[C@@]2(C)[C@H](/C=C/c3ccc(-c4cccc(F)c4)cn3)[C@@]3(CC[C@@H]21)CO3
[1]
  IC50: 7 µM
Plasma [2]
  Drug metabolism: Metabolite_Detected
Plasma [3]
  Drug metabolism: Metabolite_Detected
Plasma [4]
  Drug metabolism: Metabolite_Detected
Plasma [5]
  Stability: Unstable
[6]
  AUC(0-inf): 269 ng·h/mL
Plasma [7]
  Drug metabolism: Metabolite_Detected
Plasma [8]
  Drug metabolism: Metabolite_Detected
Rattus norvegicus
  AUC: 8412.7 ng·h/mL
